hERG rescue – hERG rescue from dofetilide block, primary screen, cell-based, CHO-hERG, FluxOR thallium flux, dofetilide IC70; dofetilide IC70 present; 0.51% of 310,000 active; Voltage-gated inwardly rectifying potassium channel KCNH2 (Homo sapiens), Q12809; activation (rescue from dofetilide block), less the hit threshold, % at 10 µM;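 active = activation above the mean of controls blocked by dofetilide plus 5 SD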;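 also: thallium influx through hERG after potassium depolarization seen as dye fluorescence rise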
KCNQ1 pot – potentiators or activators of KCNQ1 channel, primary screen, cell-based, thallium flux, high-throughput; B-score at 10 µM; AID 2648, 2010; 0.35% of 310,000 active; Potassium voltage-gated channel subfamily KQT member 1 (Homo sapiens), P51787; CHO-K1 KCNQ1, thallium flux FluxOR fluorescence; hits give high values;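 active = fluorescence ratio B-score, a plate-corrected score, at least three library SD, with initial intensity B-score within 5 SD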
Target sequence (P51787 whole entry, looked up): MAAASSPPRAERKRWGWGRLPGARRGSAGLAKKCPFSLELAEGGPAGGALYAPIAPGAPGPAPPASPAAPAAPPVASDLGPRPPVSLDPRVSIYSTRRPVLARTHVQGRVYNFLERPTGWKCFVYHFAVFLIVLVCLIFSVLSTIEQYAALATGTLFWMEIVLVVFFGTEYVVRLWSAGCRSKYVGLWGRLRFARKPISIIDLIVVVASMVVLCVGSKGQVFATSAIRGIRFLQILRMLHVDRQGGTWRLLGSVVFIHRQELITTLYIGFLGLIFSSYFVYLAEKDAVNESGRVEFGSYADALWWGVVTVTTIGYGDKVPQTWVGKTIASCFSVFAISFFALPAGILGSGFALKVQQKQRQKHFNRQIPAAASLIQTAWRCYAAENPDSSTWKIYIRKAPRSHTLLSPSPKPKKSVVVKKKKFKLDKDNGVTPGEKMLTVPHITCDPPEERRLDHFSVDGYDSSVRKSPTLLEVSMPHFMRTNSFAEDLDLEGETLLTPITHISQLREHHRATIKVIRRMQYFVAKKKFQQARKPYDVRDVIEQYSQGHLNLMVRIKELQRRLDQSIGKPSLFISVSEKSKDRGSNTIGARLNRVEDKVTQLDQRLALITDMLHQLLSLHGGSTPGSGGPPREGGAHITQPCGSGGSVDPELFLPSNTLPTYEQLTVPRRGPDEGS
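Doses: Single concentration per compound, DMSO matched to controls | Test system: KCNQ1-transfected CHO-K1 cells | Timing: 90 min dye loading and 20 min compound exposure, both at room temperature | Measured by: Kinetic FluxOR thallium fluorescence, 10-s 1-Hz baseline, 110-s post-stimulus read | Medium: Assay buffer with matched DMSO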
KCNQ1 block – inhibitors of human KCNQ1 channel, primary screen, cell-based, thallium flux, high-throughput. AID 2642, 2010. B-score at 10 µM. 1.3% of 310,000 active. CHO-K1 KCNQ1, FluxOR thallium flux fluorescence; hits give high values;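 active = compounds whose thallium flux B-score, printed positive for inhibition, exceeds three library SD while starting fluorescence stays within three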;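 also: channel opened by potassium depolarization with thallium stimulus after 20 min compound exposure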
KCNK3 inh – human KCNK3 channel inhibitors, primary screen, CHO cells, FluxOR thallium flux, B-score | B-score at 10 µM | Potassium channel subfamily K member 3 (Homo sapiens), O14649 | FluxOR fluorescence; hits give low values | 0.84% of 340,000 active | AID 602410, 2012;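 active = B-score under library mean minus 4 SD, starting fluorescence ratio at most library mean plus 5 SD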;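 also: more negative B-score means stronger inhibition of thallium flux through KCNK3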
KCNK9 inh – KCNK9 potassium channel inhibitors, primary screen, HEK293 cells, thallium flux; AID 488922, 2010; B-score at 10 µM; 1.2% of 310,000 active; FluxOR thallium flux fluorescence; hits give low values; Potassium channel subfamily K member 9 (Homo sapiens), Q9NPC2;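 active = ratio B-score over 3 SD below the library mean, with starting fluorescence within 5 SD of its mean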;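 also: negative B-score means less thallium flux so channel inhibition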
Kir21 block – inhibitors of mouse Kir2.1 inward-rectifier potassium channel | Inward rectifier potassium channel 2 (Mus musculus), P35561 | HEK293-Kir2.1, FluxOR thallium flux fluorescence; hits give low values | B-score at 10 µM | 0.85% of 310,000 active | AID 1672, 2009;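 active = fluorescence ratio B-score at or below minus 3 SD of library scores, with starting-brightness B-score within 2 SD, cut at about -4.2 in these data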;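 also: channel flux triggered by added potassium and thallium sulfate stimulus; B-score of peak minus minimum fluorescence over baseline after thallium stimulus; more negative B-score means stronger Kir2.1 block with less thallium influx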
Active calls of the source: *; i = inactive; . = no result shown. The list is not random: actives were taken first. Their share in the collection is about 3.8%.

SMILES	hERG rescue	KCNQ1 pot	KCNQ1 block	KCNK3 inh	KCNK9 inh	Kir21 block
CC(=NC1CCCC1)c1c(C)[nH]n(-c2nc3ccccc3s2)c1=O	6.2*	i	i	i	i	-0.82
COCCCNCCOCCOc1ccc(Cl)cc1C(C)(C)C	-12.8	i	i	i	i	-6.21*
COc1ccc(N(Cc2cc3cccc(C)c3[nH]c2=O)S(=O)(=O)c2ccc(Cl)cc2)cc1	-9.1	i	i	i	-7.5*	0.52
CC(=O)Nc1ccc(C2=NN(c3ccccc3)C(c3ccccc3)C2)cc1 (configuration not stated)	-1.0	i	i	i	-6.75*	0.01
COC(=O)C1=C(C)N=C2SC(C#N)=C(N)N2C1c1cccc(OC)c1 (configuration not stated)	-11.0	i	i	i	i	2.08
CC(=O)C(=Nc1ccc(Cl)cc1Cl)NNc1cccc(Cl)c1	-9.0	i	10*	i	i	-0.1
COc1ccc2oc(C)c(C(=O)c3ccccc3)c2c1	-6.0	i	i	i	i	-3.04
CCN(CC)S(=O)(=O)c1ccc(N2CCCCC2)c(NC(=O)c2ccncc2)c1	-9.6	i	i	i	i	1.72
CCn1c(=O)c(C(=O)NCCCc2ccccc2)c(O)c2ccccc21	-6.7	i	6*	i	i	0.05
CC(C)c1ccc(S(=O)(=O)Nc2ccc(SC(F)F)cc2)cc1	-8.2	i	i	i	i	0.07
Oc1c(N=NC(=S)Nc2ccccc2F)c2ccccc2n1Cc1ccccc1	58.8*	10*	i	i	i	-1.11
Cc1ccc2cc(C#N)c(N3CCCN(C(=O)C4CCCO4)CC3)nc2c1C (configuration not stated)	-30.1	i	i	i	i	-5.66*
CN(C)CCCNc1c2ccccc2nc2ccccc12	-7.5	i	i	i	i	-0.46
Cc1ccc(C)c2c1[nH]c1ccc([N+](=O)[O-])cc12	-6.5	i	8*	i	i	-0.47
Cc1sc(NC(=O)c2ccco2)c(C(c2cccnc2)N2CCN(CCO)CC2)c1C (configuration not stated)	-3.8	i	i	i	i	1.26
COc1ccc(CCNC(=O)CCc2ccc(OC)cc2)cc1	0.7	i	i	i	i	-2.24
CCCn1c(=O)c(C(=O)NCCCc2ccccc2)c(O)c2ccccc21	-6.0	i	7*	i	i	-0.32
Cn1nnnc1SCC(=O)Nc1cc(S(=O)(=O)N2CCCC2)ccc1Cl	-12.8	i	i	i	i	1.54
Cc1c(C(=O)NCCSCc2ccc(Cl)cc2Cl)cccc1[N+](=O)[O-]	10.0*	i	i	i	i	0.06
Clc1cc(Br)ccc1OCCOCCN1CCOCC1	-4.9	i	i	i	i	-1.7
CC(C)C(CCNCc1ccccn1)c1ccc(Cl)cc1 (configuration not stated)	-4.5	i	i	i	i	-4.37*
CCOc1ccc(CN(C)C(C)C(=O)NCc2ccccc2)cc1 (configuration not stated)	-5.1	i	i	i	i	-0.23
OCCN1CCN(CC#CCn2c3ccccc3c3ccccc32)CC1	-6.6	i	i	i	i	-4.07
Cc1ccccc1C(=O)c1cccn1CC(=O)NCC(C)c1ccccc1 (configuration not stated)	-8.0	i	i	i	i	-6.37*
CCOC(=O)C1C(c2ccccc2)C(C(=O)OCC)C1c1ccccc1 (configuration not stated)	5.7*	i	i	i	i	1.15
SMILES	hERG rescue	KCNQ1 pot	KCNQ1 block	KCNK3 inh	KCNK9 inh	Kir21 block
CN(CC(=O)NCCc1ccc(F)cc1)Cc1ccc(Br)cc1	-13.1	i	i	i	i	-6.56*
Nc1nc(NCCc2ccccc2)nc(NCc2ccccc2)c1[N+](=O)[O-]	-10.9	i	i	i	i	0.33
COc1ccccc1NS(=O)(=O)c1ccc(O)c(C(=O)OCC(=O)c2ccc(Cl)cc2Cl)c1	-5.2	i	i	i	i	0.24
Cc1c(NC(=O)C(Sc2ccccc2)c2ccccc2)cccc1[N+](=O)[O-] (configuration not stated)	-10.3	i	i	i	i	0.03
COc1ccc([N+](=O)[O-])cc1Nc1c2ccccc2nc2ccccc12	-8.2	i	8*	i	i	-1.56
CC(=O)Nc1ccc(NC(=O)[C@@H](NC(=O)c2ccccc2F)C(C)C)cc1	-2.4	i	i	i	i	0.54
COc1ccc(CCNC(=O)Cn2cccc2C(=O)c2ccccc2C)cc1OC	-7.7	i	i	i	i	-5.02*
COc1cc(/C=C2/NC(=O)N(CC(=O)Nc3ccc(C)cc3)C2=O)ccc1Oc1ccc([N+](=O)[O-])cn1	-12.9	i	i	i	i	1.04
CC1=CCC2C(=O)N(c3ccc(OC(=O)c4ccco4)cc3)C(=O)C2C1 (configuration not stated)	-11.9	i	i	i	i	-7.86*
CC(C)(C)NCCOCCOc1ccc(Cl)cc1C(C)(C)C	-5.4	i	i	i	i	-1.03
Cn1c(=O)c(=O)n(C)c2cc(S(=O)(=O)N3CCC(Cc4ccccc4)CC3)ccc21	-3.0	i	i	i	i	2.03
CCOc1ccc(NC(=O)COc2nsnc2N2CCOCC2)cc1	-6.7	i	i	i	i	-0.37
CC(C)COc1ccc(-c2nn(-c3ccccc3)cc2/C=C2/SC(=S)N(CC(=O)O)C2=O)cc1	-5.3	8*	i	i	i	0.54
Cc1cccc(NC(=O)c2ccccc2NC(=O)c2ccccc2)n1	-4.1	i	i	i	i	0.08

Source: PubChem BioAssay
